# High-throughput results from PubChem BioAssay.
# This is one part of a sample in which hits are shown more often than they occur.
# GASC1 inh: inhibitors of human demethylase GASC-1 KDM4C | Q9H3R0 | GST-KDM4C 2-372, H3K9me3 peptide, LANCE TR-FRET | inhibition, % at 12.5 µM | 96,000 compounds, 0.15% hits;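 active means mean replicate inhibition above about 25%, with at least 55% of replicates also reaching it, limit read from the data, passing the limit was not always enough; inconclusive means only one of those two conditions met; inactive means neither condition met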
# Target sequence (Q9H3R0 2-372 limits assumed): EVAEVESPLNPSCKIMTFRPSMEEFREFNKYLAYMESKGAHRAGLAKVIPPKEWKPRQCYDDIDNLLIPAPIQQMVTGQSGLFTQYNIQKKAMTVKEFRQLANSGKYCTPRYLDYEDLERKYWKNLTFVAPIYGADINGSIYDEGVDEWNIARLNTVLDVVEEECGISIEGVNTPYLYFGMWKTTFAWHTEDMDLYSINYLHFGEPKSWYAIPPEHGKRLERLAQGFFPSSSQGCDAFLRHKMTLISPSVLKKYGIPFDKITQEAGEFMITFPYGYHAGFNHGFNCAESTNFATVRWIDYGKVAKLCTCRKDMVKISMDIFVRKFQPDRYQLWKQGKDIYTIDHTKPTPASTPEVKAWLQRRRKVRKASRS
#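 Compound: one test concentration per compound; Material: GST-GASC-1 enzyme fragment 2-372; Amount: GASC-1 enzyme at 10 nM final in reaction; Also added: H3K9me3 peptide substrate, Fe(II), 2-oxoglutarate; Technique: LANCE TR-FRET; Times: 30 min demethylation and 1 h detection at room temperature.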
# T cruzi growth-1: inhibitors of T. cruzi proliferation; T. cruzi beta-gal in NIH3T3, GalScreen luminescence, 90 h; inhibition, % at 8.34 µM; 77,000 compounds, 5.9% hits;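 active means mean inhibition above about 93%, with at least 55% of replicates each passing it, limit read from the data, passing the limit was not always enough; inconclusive means only one of those two conditions holds; inactive means neither condition holds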
# IDH1 mut inh: IDH1 R132H (human) inhibition; inhibition, % at 10 µM; AID 624101; 70,000 compounds, 0.18% hits; O75874; IDH1 R132H reductase, diaphorase/resazurin fluorescence, 60 min; in the data active means inhibition above about 34%; inconclusive means no clear call, values can overlap the other calls; inactive means below about 11%
# T cruzi growth-2: Trypanosoma cruzi proliferation inhibition; shares compounds with T cruzi growth-1; T. cruzi beta-gal in NIH3T3, GalScreen luminescence, 90 h; inhibition, % at 8.35 µM; 5,600 compounds, 72% hits; AID 651739;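 active means mean replicate inhibition above about 95% and at least 55% of replicates individually reaching it, limit read from the data; inconclusive means only one of the two criteria is met; inactive means neither criterion is met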
# T cruzi growth-3: inhibitors of T. cruzi proliferation. shares compounds with T cruzi growth-1. T. cruzi beta-gal in NIH3T3, GalScreen luminescence, 90 h. inhibition, % at 2.09 µM. 5,600 compounds, 21% hits. AID 651740;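 active means mean inhibition above about 95%, with at least 55% of replicates also reaching it, limit read from the data; inconclusive means meets just one of the two conditions; inactive means meets neither condition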
# 3T3 cytotox: cytotoxicity in mouse NIH/3T3 fibroblasts | 5,600 compounds, 14% hits | AID 651742 | cytotoxicity (signal decrease), % at 8.35 µM | shares compounds with T cruzi growth-1 | NIH/3T3 viability, CellTiter-Glo ATP luminescence, 90 h;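 active means mean signal decrease across replicates above about 35% based on untreated-well scatter, with enough replicates individually passing, limit read from the data; inconclusive means no rule stated though some were filed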
# NIH3T3 tox 2: NIH/3T3 (mouse) viability loss; shares compounds with T cruzi growth-1; NIH/3T3 viability, CellTiter-Glo ATP luminescence, 90 h; inhibition, % at 24.9 µM; 5,600 compounds, 56% hits; AID 651744;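 active means mean loss of cell viability signal at or above a set limit, and enough replicates individually reaching it; inconclusive means meets only the mean limit or only the replicate share; inactive means meets neither condition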
# Numbers stand for hits; – = inactive; ? = inconclusive; · = no result given.
SMILES,GASC1 inh,T cruzi growth-1,IDH1 mut inh,T cruzi growth-2,T cruzi growth-3,3T3 cytotox,NIH3T3 tox 2
O=C(C[C@@H]1CC[C@@H]2[C@H](COC[C@@H](O)CN2Cc2ccccc2F)O1)N[C@@H]1CCN(Cc2ccccc2)C1,–,99,·,–,–,–,–
C[C@@H]1CN([C@@H](C)CO)C(=O)c2cc(C3=CCCCC3)cnc2O[C@@H]1CN(C)Cc1cccc(F)c1,–,112,–,98,–,–,44
Nc1c(S(=O)(=O)c2ccccc2)nnn1-c1ccc(OC(F)(F)F)cc1,·,·,–,·,·,·,·
O=C(Cn1cnc2ccccc2c1=O)Nc1ccc(Br)cc1F,·,·,–,·,·,·,·
CN1[C@H](C(=O)NCc2ccccn2)[C@@H](CO)[C@@H]2Cn3c(ccc(-c4cccc(F)c4)c3=O)[C@@H]21,–,111,·,–,–,–,–
CC(NS(=O)(=O)c1ccccc1)C(=O)Nc1ccccc1Sc1ccccc1 (centres undefined),·,·,–,·,·,·,·
C[C@@H]1CCCCO[C@H](CN(C)Cc2ccc(C(F)(F)F)cc2)[C@@H](C)CN([C@H](C)CO)C(=O)c2cc(NS(=O)(=O)c3ccc(Cl)cc3)ccc2O1,–,111,–,105,–,–,104
C[C@@H]1CN([C@H](C)CO)C(=O)c2cc(NC(=O)Nc3ccc(F)cc3)ccc2O[C@@H](C)CCCCO[C@H]1CN(C)S(=O)(=O)c1ccc(F)cc1,–,–,·,·,·,·,·
O=[N+]([O-])c1ccc(OCc2nc(-c3ccncc3)no2)cc1,·,·,–,·,·,·,·
N#C[C@@H]1[C@H](c2ccc(C#CCC3CCCC3)cc2)[C@@H](CO)N1C(=O)CN1CCOCC1,–,101,·,106,–,–,82
CNC(=O)CN(c1ccccc1)S(=O)(=O)c1ccc(F)cc1,·,·,–,·,·,·,·
Cc1ccc(-n2c(C)nnc2SCC(=O)Nc2ccc(C)cc2Br)cc1,·,·,–,·,·,·,·
C[C@H]1CCCCO[C@@H](CN(C)CC2CCCCC2)[C@@H](C)CN([C@@H](C)CO)C(=O)c2cc(NC(=O)c3ccccc3)ccc2O1,–,–,–,·,·,·,·
O=C(CSc1nc2ccccc2c(=O)n1-c1ccccc1)Nc1ccc(F)c(Cl)c1,·,·,–,·,·,·,·
C[C@H]1CCCCO[C@@H](CN(C)C(=O)NC2CCCCC2)[C@@H](C)CN([C@@H](C)CO)C(=O)c2cc(NC(=O)Nc3ccc(C(F)(F)F)cc3)ccc2O1,–,–,·,·,·,·,·
Cc1noc(C)c1S(=O)(=O)N(C)C[C@@H]1OCCCC[C@H](C)Oc2ccc(NC(=O)Nc3cccc4ccccc34)cc2C(=O)N([C@H](C)CO)C[C@H]1C,–,–,–,·,·,·,·
COc1ccc(CCNC(=O)c2nc(SC)ncc2Cl)cc1OC,·,·,–,·,·,·,·
O=C(C[C@@H]1CC[C@H]2[C@@H](COC[C@H](O)CN2Cc2ccc(Oc3ccccc3)cc2)O1)N1CCN(c2ccccc2)CC1,–,130,·,102,–,38,101
CC(=O)Nc1ccc(-c2nnc(SCC(=O)Nc3cccc(C(F)(F)F)c3)n2C)cc1,·,·,–,·,·,·,·
C[C@H](CO)N1C[C@H](C)[C@H](CN(C)Cc2ccccc2)Oc2cc(C#CC(C)(C)O)ccc2S1(=O)=O,·,–,–,·,·,·,·
C/C=C/c1ccc([C@H]2[C@@H](CO)N3CCCCN(S(=O)(=O)c4ccccc4)C[C@@H]23)cc1,–,102,·,100,–,–,–
CCOC(=O)c1cc(NC(=O)CSc2nc3ccccc3c(=O)[nH]2)ccc1Cl,·,·,–,·,·,·,·
Cc1cc(Cl)ccc1OC(C)C(=O)Nc1cccc(C(=O)O)c1 (centres undefined),·,·,–,·,·,·,·
O=S(=O)(c1cccs1)N1CCCCN2[C@H](CO)[C@@H](c3ccc(Br)cc3)[C@H]2C1,–,–,·,·,·,·,·
CCCNC(=O)[C@@H]1[C@@H](CO)[C@@H]2Cn3c(cccc3=O)[C@H]1N2CCC(F)(F)F,–,94,·,?,–,–,–
SMILES,GASC1 inh,T cruzi growth-1,IDH1 mut inh,T cruzi growth-2,T cruzi growth-3,3T3 cytotox,NIH3T3 tox 2
O=C(C[C@@H]1CC[C@@H]2[C@H](COC[C@H](O)CN2C(=O)Nc2ccc(C(F)(F)F)cc2)O1)NC1Cc2ccccc2C1,–,–,·,·,·,·,·
O=S(=O)(c1cccs1)N1CCCCN2[C@@H](CO)[C@@H](c3ccc(/C=C/c4ccccc4)cc3)[C@@H]2C1,–,–,·,·,·,·,·
CN1c2ccc(-c3ccc(F)cc3)cc2[C@H]2[C@H](CCN2C(=O)c2ccncc2)[C@@H]1CO,–,?,·,110,–,–,?
CCn1c(SCC(=O)Nc2ccc(Cl)cc2Cl)nnc1-c1cccc(C)c1,·,·,–,·,·,·,·
C=CC(C)(C)[C@@]12C[C@H]3C(=O)Nc4ccccc4C(=O)N3[C@@H]1Nc1ccccc12,·,·,–,·,·,·,·
C[C@@H]1CN([C@@H](C)CO)S(=O)(=O)c2ccc(C#CC(C)(C)O)cc2O[C@@H]1CN(C)Cc1ccc(-c2ccccc2)cc1,–,121.0,–,–,115.3,–,103.4
O=C(Nc1ccc(C(F)(F)F)cc1)Nc1ccc2c(c1)[C@H]1C[C@H](CC(=O)N3CCc4ccccc4C3)O[C@H](CO)[C@H]1O2,–,?,–,–,110,54,106
Cc1ccc(CCC(=O)Nc2ccccc2)o1,·,·,–,·,·,·,·
COc1ccc(CN(C)C[C@H]2OCCCC[C@H](C)Oc3ccc(NC(=O)Nc4ccc(OC)cc4)cc3C(=O)N([C@@H](C)CO)C[C@H]2C)cc1,–,–,·,·,·,·,·
Cc1ccc(-c2cnc3c(c2)C(=O)N([C@@H](C)CO)C[C@H](C)[C@H](CN(C)Cc2ccccc2F)O3)cc1,–,100,–,107,–,–,44
COc1ccccc1C#Cc1ccc2c(c1)O[C@H](CN(C)Cc1ccncc1)[C@H](C)CN([C@@H](C)CO)S2(=O)=O,–,–,–,·,·,·,·
CN(C)c1ccc2c(c1)[C@@H]1C[C@@H](CC(=O)NCc3ccc4c(c3)OCO4)O[C@@H](CO)[C@@H]1O2,–,121,–,106,–,–,–
C/C=C/c1ccc([C@@H]2[C@H]3CN(S(=O)(=O)c4ccccc4)CCCCN3[C@H]2CO)cc1,–,–,·,·,·,·,·
C[C@@H]1CCCCO[C@@H](CN(C)Cc2ccccc2)[C@H](C)CN([C@@H](C)CO)C(=O)c2cc(NC(=O)Nc3cccc4ccccc34)ccc2O1,–,107.2,–,102.9,104.0,–,106.3
Cc1ccc(C)c(NC(=O)C(C)N(c2ccc(C)c(C)c2)S(C)(=O)=O)c1 (centres undefined),·,·,–,·,·,·,·
COc1ccc(C#Cc2cnc3c(c2)C(=O)N([C@H](C)CO)C[C@H](C)[C@H](CN(C)Cc2ccccc2)O3)cc1OC,–,–,–,·,·,·,·
O=S(=O)(NC[C@@H]1N[C@@H](CO)[C@H]1c1ccccc1)c1ccccc1,–,104,·,–,–,–,–
O=C(CCCCC(=O)N/N=C/c1c(O)ccc2ccccc12)NO,·,·,–,·,·,·,·
N#Cc1c(NC(=O)Cn2cnc3ccccc3c2=O)sc2c1CCC2,·,·,–,·,·,·,·
CN1C(=O)c2cc(NC(=O)c3ccc(F)c(F)c3)ccc2OC[C@H]2O[C@@H](CC(=O)N[C@@H]3CCN(Cc4ccccc4)C3)CC[C@H]21,–,110,·,116,–,–,27
Cc1ccccc1-c1nc(SCC(=O)Nc2ccc(Br)c(Cl)c2)n[nH]1,·,·,–,·,·,·,·
